A selection: hits, their analogues and other compounds. The true share with any hit is near 5.6%.
CHOP UPR activ: activators of apoptotic arm of unfolded protein response (CHOP) | CHO-CHOP luciferase reporter, UPR activation, luminescence; percent of tunicamycin response over DMSO baseline | activation, % at 10 µM | actives 0.34% (n = 330,000);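 active = at 10 µM dose, activation of 40% or more, normalized to positive control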;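 note: 100% = tunicamycin at 10 µg/mL and 0% = DMSO alone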
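Assay system: CHO-CHOP cells, stable luciferase reporter of PERK-eIF2a-CHOP signalling / Buffer or medium: F12 plus 10% serum / Compound dosing: one dose, 10 µM in 0.5% DMSO / Times: 6 h compound treatment, 37 °C / Technique: luciferase luminescence / Read-out: % reporter activation, DMSO baseline versus tunicamycin full activation / Benchmarks: tunicamycin and DMSO controls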
MPTP inh: inhibitors of mitochondrial permeability transition pore. isolated mouse mitochondria, Ca2+ swelling absorbance, 30 min. inhibition, % at 10 µM. actives 1.4% (n = 360,000). AID 602449;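 active = inhibition of 50% or more, scaled per plate between neutral and stimulator controls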;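 note: 0% = DMSO wells given calcium and 100% = 1 mM EGTA wells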
XBP1 UPR activ: adaptive UPR (XBP1) activation. CHO-XBP1 luciferase reporter, IRE1-XBP1 UPR activation, luminescence; percent of tunicamycin response, DMSO as zero. activation, % at 20 µM. actives 0.33% (n = 330,000);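 active = versus positive control, 20 µM dose yields 30% or more activation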;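 note: 100% = tunicamycin at 10 µg/mL and 0% = DMSO only wells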
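Assay system: CHO-XBP1 luciferase reporter cells; Schedule: 6 h treatment, 37 °C; Detection: glow luminescence from Steady-Glo reagent; Benchmarks: high control tunicamycin 10 µg/mL final, low control DMSO vehicle only.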
CHOP inh: CHOP inhibition in unfolded protein response. CHO-K1 CHOP-promoter luciferase, tunicamycin-induced, 15-18 h. inhibition, % at 10 µM. actives 3.8% (n = 220,000). AID 2732;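 active = compounds that reduced the stress-induced luciferase reporter signal by more than about 70% of percent inhibition, limit read from the data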;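 note: 0% = tunicamycin plus vehicle and 100% = wells without tunicamycin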
NR3A LBD binder: modulators (binders) of human NR3A ligand-binding domain; AID 1259313; Tm shift relative to glycine control, % at 25 µM; NR3A LBD differential scanning fluorimetry, Tm shift; 0% = protein alone, 100% = glycine-bound protein; actives 2.5% (n = 340,000);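 active = melting temperature shift of at least 10% of the positive control shift, at one fixed dose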
aDG glyco act: increases alpha dystroglycan glycosylation. AID 624168. Pro5-aDG cells, alpha-DG glycosylation AlphaScreen (IIH6); 0% Pro5, 100% B10-LARGE cell signal. actives 0.22% (n = 360,000). activation, % at 10 µM;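 active = activation of at least 8% versus controls, or a plate z-score of at least 8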;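 note: Pro5 are CHO cells carrying HIG-tagged alpha-DG that lacks glycosylation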
* hit, by the source's call; x = no result given.

SMILES | CHOP UPR activ | MPTP inh | XBP1 UPR activ | CHOP inh | NR3A LBD binder | aDG glyco act
CC(C)n1c(CNC(=O)c2ccccc2F)nnc1SCC(=O)c1ccc(F)cc1 | x | -1 | x | x | -3 | 0
CCc1ccc2cc3c(cc2n1)C(=O)c1ccccc1-3 | x | 1 | x | x | x | 0
O=C(COc1ccccc1)NNc1nc2c(F)cc(F)cc2s1 | 2 | -1 | -3 | 7 | 0 | 0
C=CCNc1oc(Cc2cccc3ccccc23)nc1C#N | 0 | -1 | -2 | 48 | -4 | 1
CCCCC(=O)NCCc1ccc(S(N)(=O)=O)cc1 | -2 | -1 | -1 | -10 | 2 | 0
O=C1/C(=C/c2ccccc2)CCc2ccc(Cl)nc21 | x | 0 | x | x | -2 | 0
O=C(N/N=C/c1ccc[nH]1)c1c[nH]c2ccccc12 | 5 | -1 | -2 | x | 32* | 0
Cc1ccc(C(=O)N2CCN(c3ccc(NC(=S)NC(=O)Cc4ccccc4)cc3)CC2)cc1 | 6 | 8 | 1 | 74* | 0 | 2
O=S(=O)(c1ccccc1)N1N=C(c2cccs2)CC1c1cccc(O)c1 (centres undefined) | 0 | 0 | 0 | x | -2 | 1
O=c1[nH]c2ccccc2nc1-c1c[nH]c2ccccc12 | 5 | 1 | 9 | x | 39* | 1
N#CC1=C(N)OC2=C(CCc3ccccc32)C1c1ccccc1Cl (centres undefined) | 4 | 8 | 8 | 87* | -6 | 0
CC1(C)OC(=O)C2=C(C[C@@H](CCOCc3ccccc3)O[C@@H]2c2ccc(F)cc2)O1 | x | 0 | x | x | x | 0
C=CCOc1cccc(C(=O)/C=C2/C(=O)Nc3ccccc32)c1 | 86* | -2 | 0 | x | -15 | 0
CCOC(=O)N1C2=NC(C(=O)OC)=C(C(=O)OC)[C@@H]3N(Cc4ccccc4)c4ccccc4[C@]23C[C@H]1C(=O)OC | 2 | x | 1 | x | -2 | x
CCN(CC(=O)Nc1ccccc1Br)C1CCCCC1 | 1 | 0 | 1 | 73* | -2 | 1
CCCCCC(=O)Nc1cccc(C2=NOC3(C2)C[C@H](C(N)=O)N(C(=O)[C@H]2CCC(=O)N2)C3)c1 (some centres undefined) | 0 | 0 | -1 | -2 | 12* | 0
CCN(CC(=O)Nc1ccccc1C(F)(F)F)C(=O)c1ccccc1OCc1ccc(F)cc1 | x | 2 | x | x | 0 | 0
CC[n+]1ccccc1/C=C1\Sc2ccc(C)cc2N1C | -1 | 1 | 4 | x | 1 | 0
Cc1ccc(NS(=O)(=O)c2ccc(C(=O)NCc3ccccn3)cc2)cc1 | 2 | 0 | -4 | x | 14* | 0
Clc1ccccc1N=Nc1ccccn1 | x | 0 | x | x | 13* | 0
CCOC(=O)/C(=N/Nc1ccccc1)c1csc(Nc2ccccc2)n1 | 1 | 12 | 6 | 20 | 26* | 0
COc1cc(NC(=O)c2ccc3c(c2)OCCO3)ccc1NC(=O)c1ccccc1Cl | 4 | 1 | 13 | x | 29* | 1
COc1ccc(C(C#N)=Cc2cccc(OC)c2OC)cc1 | x | -2 | x | x | x | 0
CCc1ccc2c(Cl)c(C(=O)N/N=C/c3c[nH]c4ccccc34)sc2c1 | 5 | 5 | -3 | 71* | 24* | 1
Cc1nn(C(C)C(=O)NC2CCCCCC2)c(=O)c2nn(-c3ccccc3)c(C)c12 (centres undefined) | 2 | 1 | -2 | x | -2 | 0
CC(C)(C)c1ccc(C(=O)NCC2CCCN2S(=O)(=O)c2ccccc2)cc1 (centres undefined) | 0 | 2 | -2 | x | 1 | 0
CN(CC(=O)Nc1cccc2ccccc12)C(=O)c1cccc(S(=O)(=O)N(C)C)c1 | 1 | 1 | -2 | 6 | 1 | 0
CCOC(=O)C1CCN(C(=O)COC(=O)/C=C/c2cccc(OC)c2OC)CC1 | 1 | 2 | -2 | x | 15* | 0
COc1ccc(/C=C\C(=O)c2c(O)ccc3c(C)cc(=O)oc23)cc1OC | 17 | 0 | 6 | 73* | 14* | 0
O=[N+]([O-])c1ccccc1OCCCOc1cccc2cccnc12 | 8 | 1 | 8 | x | 2 | 0
